From ChEMBL document CHEMBL3616399, “Design, synthesis, and structure-activity relationship studies of novel thienopyrrolidone derivatives with strong antifungal activity against Aspergillus fumigates” (Eur J Med Chem, 2015) come the findings set out here.

Type in all cases: functional
One test deals with Cryptococcus neoformans. As to the kind of experiment: Antifungal activity against Cryptococcus neoformans 32609 after 72 hrs by serial dilution method. To be noted: Cryptococcus neoformans, 32609, 72 h. In a few lines: (§1)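 MIC by broth serial dilution per NCCLS/CLSI (M27-A3 yeasts, M38-A2 filamentous) in 96-well plates; ATCC strains plus clinical isolates; C. parapsilosis 22019 run as quality-control strain in every assay. Compounds dissolved in DMSO, serially diluted in growth medium; incubation 35 °C; MIC read at 24 h (Candida), 48 h (A. fumigatus), 72 h (C. neoformans).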

The test system of another test is Nakaseomyces glabratus. As to the kind of experiment: Antifungal activity against Candida glabrata 537 after 24 hrs by serial dilution method. To be noted: Nakaseomyces glabratus, 537, 24 h. In a few lines: as §1
In test [1] the test system is Candida albicans. As to the kind of experiment: Antifungal activity against Candida albicans Y0109 after 24 hrs by serial dilution method. The settings on record: Y0109, 24 h. Put shortly:
as §1

The next test has as its system Candida parapsilosis. As to the kind of experiment: Antifungal activity against Candida parapsilosis 22019 after 24 hrs by serial dilution method. To be noted: Lodderomyces parapsilosis, 22019, 24 h. In a few lines:
as §1

For test [2], the system named is Candida albicans. As to the kind of experiment: Antifungal activity against Candida albicans SC5314 after 24 hrs by serial dilution method. To be noted: SC5314, 24 h. In a few lines: as §1
The subject of another test is Aspergillus fumigatus. As to the kind of experiment: Antifungal activity against Aspergillus fumigatus 7544 after 48 hrs by serial dilution method. To be noted: Aspergillus fumigatus, 7544, 48 h. Put shortly:
as §1

≈ marks a conversion by molar mass, not a printed value.

Turning to `COc1ncc(-c2cc3c(s2)CN([C@H](C)[C@](O)(Cn2cncn2)c2ccc(F)cc2F)C3=O)cn1`, the MIC in the test on Cryptococcus neoformans came to 0.0156 µg/mL (≈ 0.0313 µM); in the test with Nakaseomyces glabratus, 0.0156 µg/mL (≈ 0.0313 µM); against Candida albicans [1], 0.0156 µg/mL (≈ 0.0313 µM); in the test with Candida parapsilosis, 0.0156 µg/mL (≈ 0.0313 µM); in the test on Candida albicans [2] it was 0.0156 µg/mL (≈ 0.0313 µM); in the test with Aspergillus fumigatus, 16 µg/mL (≈ 32.1 µM).
`COc1ncc(-c2cc3c(s2)C(=O)N([C@H](C)[C@](O)(Cn2cncn2)c2ccc(F)cc2F)C3)cn1`: the MIC amounted to 0.0625 µg/mL (≈ 0.125 µM) against Cryptococcus neoformans; 0.25 µg/mL (≈ 0.501 µM) with Nakaseomyces glabratus; 0.0625 µg/mL (≈ 0.125 µM) in the test on Candida albicans [1]; 0.0625 µg/mL (≈ 0.125 µM) in the test on Candida parapsilosis; 0.0625 µg/mL (≈ 0.125 µM) against Candida albicans [2]; 4 µg/mL (≈ 8.02 µM) with Aspergillus fumigatus.
In the case of `C[C@@H](N1Cc2sc(-c3cncc(F)c3)cc2C1=O)[C@](O)(Cn1cncn1)c1ccc(F)cc1F`, the minimum inhibitory concentration (MIC) with Cryptococcus neoformans was 0.0078 µg/mL (≈ 0.0161 µM); with Nakaseomyces glabratus it was 0.0625 µg/mL (≈ 0.129 µM); in the test with Candida albicans [1], 0.0156 µg/mL (≈ 0.0321 µM); against Candida parapsilosis, 0.0156 µg/mL (≈ 0.0321 µM); in the test with Candida albicans [2], 0.0078 µg/mL (≈ 0.0161 µM); in the test with Aspergillus fumigatus, greater than 64 µg/mL.
As for `C[C@@H](N1Cc2cc(-c3ccc(F)nc3)sc2C1=O)[C@](O)(Cn1cncn1)c1ccc(F)cc1F`, the minimum inhibitory concentration (MIC) in the test with Cryptococcus neoformans came out at 0.25 µg/mL (≈ 0.515 µM); with Nakaseomyces glabratus, 1 µg/mL (≈ 2.06 µM); against Candida albicans [1] it was 0.25 µg/mL (≈ 0.515 µM); against Candida parapsilosis, 0.25 µg/mL (≈ 0.515 µM); in the test with Candida albicans [2], 0.125 µg/mL (≈ 0.257 µM); against Aspergillus fumigatus, 8 µg/mL (≈ 16.5 µM).
Turning to `C[C@@H](N1Cc2cc(-c3cccc(F)c3)sc2C1=O)[C@](O)(Cn1cncn1)c1ccc(F)cc1F`, the MIC turned out to be 0.0625 µg/mL (≈ 0.129 µM) against Cryptococcus neoformans; 0.125 µg/mL (≈ 0.258 µM) against Nakaseomyces glabratus; 0.0625 µg/mL (≈ 0.129 µM) in the test with Candida albicans [1]; 0.125 µg/mL (≈ 0.258 µM) in the test on Candida parapsilosis; 0.0156 µg/mL (≈ 0.0322 µM) in the test with Candida albicans [2]; 4 µg/mL (≈ 8.26 µM) in the test on Aspergillus fumigatus.
Regarding `C[C@@H](N1Cc2sc(-c3cccnc3)cc2C1=O)[C@](O)(Cn1cncn1)c1ccc(F)cc1F`, the MIC worked out at 0.0156 µg/mL (≈ 0.0334 µM) with Cryptococcus neoformans; 0.0156 µg/mL (≈ 0.0334 µM) against Nakaseomyces glabratus; 0.0156 µg/mL (≈ 0.0334 µM) against Candida albicans [1]; 0.0156 µg/mL (≈ 0.0334 µM) in the test on Candida parapsilosis; 0.0156 µg/mL (≈ 0.0334 µM) in the test with Candida albicans [2]; 16 µg/mL (≈ 34.2 µM) against Aspergillus fumigatus.
As for `Cc1ccc(-c2cc3c(s2)C(=O)N([C@H](C)[C@](O)(Cn2cncn2)c2ccc(F)cc2F)C3)cc1`, the MIC with Cryptococcus neoformans was 0.0625 µg/mL (≈ 0.13 µM); in the test on Nakaseomyces glabratus it was 0.0625 µg/mL (≈ 0.13 µM); in the test on Candida albicans [1] it was 0.0312 µg/mL (≈ 0.065 µM); in the test with Candida parapsilosis it was 0.0625 µg/mL (≈ 0.13 µM); in the test with Candida albicans [2], 0.0312 µg/mL (≈ 0.065 µM); in the test on Aspergillus fumigatus it was 4 µg/mL (≈ 8.32 µM).
Take `C[C@@H](N1Cc2cc(-c3cccc(C#N)c3)sc2C1=O)[C@](O)(Cn1cncn1)c1ccc(F)cc1F`: the MIC was determined as 0.125 µg/mL (≈ 0.254 µM) in the test with Cryptococcus neoformans; 0.125 µg/mL (≈ 0.254 µM) in the test with Nakaseomyces glabratus; 0.0625 µg/mL (≈ 0.127 µM) against Candida albicans [1]; 0.125 µg/mL (≈ 0.254 µM) against Candida parapsilosis; 0.0625 µg/mL (≈ 0.127 µM) with Candida albicans [2]; 4 µg/mL (≈ 8.14 µM) against Aspergillus fumigatus.
In the case of `C[C@@H](N1Cc2sc(-c3ccncc3)cc2C1=O)[C@](O)(Cn1cncn1)c1ccc(F)cc1F`, the MIC against Cryptococcus neoformans was 0.0156 µg/mL (≈ 0.0334 µM); against Nakaseomyces glabratus, 0.0625 µg/mL (≈ 0.134 µM); with Candida albicans [1], 0.0156 µg/mL (≈ 0.0334 µM); in the test on Candida parapsilosis, 0.0312 µg/mL (≈ 0.0668 µM); in the test with Candida albicans [2], 0.0156 µg/mL (≈ 0.0334 µM); against Aspergillus fumigatus, greater than 64 µg/mL.
For the compound `C[C@@H](N1Cc2cc(-c3cccc(Cl)c3)sc2C1=O)[C@](O)(Cn1cncn1)c1ccc(F)cc1F`, the MIC with Cryptococcus neoformans stood at 0.125 µg/mL (≈ 0.25 µM); in the test with Nakaseomyces glabratus, 0.125 µg/mL (≈ 0.25 µM); against Candida albicans [1], 0.0625 µg/mL (≈ 0.125 µM); with Candida parapsilosis, 0.0625 µg/mL (≈ 0.125 µM); against Candida albicans [2] it was 0.0156 µg/mL (≈ 0.0311 µM); against Aspergillus fumigatus, 8 µg/mL (≈ 16 µM).
For `C[C@@H](N1CCc2sc(-c3ccncc3)cc2C1)[C@](O)(Cn1cncn1)c1ccc(F)cc1F`, the MIC with Cryptococcus neoformans is 0.5 µg/mL (≈ 1.07 µM); in the test with Nakaseomyces glabratus it was 4 µg/mL (≈ 8.56 µM); against Candida albicans [1] it was 0.5 µg/mL (≈ 1.07 µM); in the test on Candida parapsilosis it was 0.5 µg/mL (≈ 1.07 µM); in the test on Candida albicans [2] it was 0.25 µg/mL (≈ 0.535 µM); with Aspergillus fumigatus, greater than 32 µg/mL.
For `C[C@@H](N1Cc2cc(-c3ccc(C#N)nc3)sc2C1=O)[C@](O)(Cn1cncn1)c1ccc(F)cc1F`, the minimal inhibitory concentration (MIC) against Cryptococcus neoformans was found to be 0.125 µg/mL (≈ 0.254 µM); against Nakaseomyces glabratus it was 0.5 µg/mL (≈ 1.02 µM); in the test with Candida albicans [1] it was 0.0312 µg/mL (≈ 0.0635 µM); against Candida parapsilosis, 0.125 µg/mL (≈ 0.254 µM); against Candida albicans [2] it was 0.125 µg/mL (≈ 0.254 µM); in the test with Aspergillus fumigatus, 8 µg/mL (≈ 16.2 µM).
Turning to `Cc1cccc(-c2cc3c(s2)C(=O)N([C@H](C)[C@](O)(Cn2cncn2)c2ccc(F)cc2F)C3)c1`, the MIC was 0.125 µg/mL (≈ 0.26 µM) against Cryptococcus neoformans; 0.0625 µg/mL (≈ 0.13 µM) in the test with Nakaseomyces glabratus; 0.0625 µg/mL (≈ 0.13 µM) with Candida albicans [1]; 0.125 µg/mL (≈ 0.26 µM) in the test with Candida parapsilosis; 0.0625 µg/mL (≈ 0.13 µM) in the test on Candida albicans [2]; 4 µg/mL (≈ 8.32 µM) with Aspergillus fumigatus.
For `C[C@@H](N1Cc2cc(-c3ccccc3)sc2C1=O)[C@](O)(Cn1cncn1)c1ccc(F)cc1F`, the MIC with Cryptococcus neoformans is 0.0625 µg/mL (≈ 0.134 µM); against Nakaseomyces glabratus, 0.125 µg/mL (≈ 0.268 µM); in the test with Candida albicans [1] it was 0.0312 µg/mL (≈ 0.067 µM); in the test on Candida parapsilosis, 0.0625 µg/mL (≈ 0.134 µM); against Candida albicans [2], 0.0156 µg/mL (≈ 0.0334 µM); in the test with Aspergillus fumigatus, 8 µg/mL (≈ 17.1 µM).
For `COc1cccc(-c2cc3c(s2)C(=O)N([C@H](C)[C@](O)(Cn2cncn2)c2ccc(F)cc2F)C3)c1`, the MIC against Cryptococcus neoformans turned out to be 0.25 µg/mL (≈ 0.503 µM); against Nakaseomyces glabratus, 0.125 µg/mL (≈ 0.252 µM); in the test with Candida albicans [1] it was 0.0625 µg/mL (≈ 0.126 µM); against Candida parapsilosis it was 0.125 µg/mL (≈ 0.252 µM); with Candida albicans [2], 0.0625 µg/mL (≈ 0.126 µM); in the test with Aspergillus fumigatus, 8 µg/mL (≈ 16.1 µM).
